Measurements published in ChEMBL document CHEMBL1157094, “Study on the constituents of Mexican propolis and their cytotoxic activity against PANC-1 human pancreatic cancer cells” (J Nat Prod, 2010).
Calls of active or inactive are those of the source. The calls are words filed in the database; no cut-off is given here.

Tested on: PANC-1
Test: Induction of apoptosis in human PANC1 cells in nutrient-deprived condition assessed as nuclear condensation at 12.5 uM after 24 hrs by phase-contrast microscopy
Type: functional, cell-based
Conditions: not given
How it was run: (§1)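 PANC-1 cells were seeded at 2 × 10^4 per well and grown 24 h in DMEM at 37 °C under 5% CO2/95% air. They were then washed with PBS and switched to nutrient-deprived medium (NDM) containing test compound. After 24 h exposure at 12.5 µM, morphology was photographed under a phase-contrast microscope at 200× magnification.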

| Structure (SMILES) | Activity |
| --- | --- |
| C=C[C@H](c1ccc(O)c(OC)c1)c1c(O)cc(O)c2c(=O)c(O)c(-c3ccccc3)oc12 | Active |

Tested on: PANC-1
Test: Induction of apoptosis in human PANC1 cells in nutrient-deprived condition assessed as nuclear fragmentation at 12.5 uM after 24 hrs by phase-contrast microscopy
Type: functional, cell-based
Conditions: not given
How it was run: as §1

| Structure (SMILES) | Activity |
| --- | --- |
| C=C[C@H](c1ccc(O)c(OC)c1)c1c(O)cc(O)c2c(=O)c(O)c(-c3ccccc3)oc12 | Active |

Tested on: not listed separately
Test: Cytotoxicity against human TIG3 cells after 24 hrs by WST-8 assay
Conditions: tig-3, 24 h

| Structure (SMILES) | Activity |
| --- | --- |
| C=C[C@H](c1ccc(O)c(OC)c1)c1c(O)cc(O)c2c(=O)c(O)c(-c3ccccc3)oc12 | Non-toxic |

Tested on: PANC-1
Test: Induction of apoptosis in human PANC1 cells in nutrient-deprived condition assessed as membrane bleb formation at 12.5 uM after 24 hrs by phase-contrast microscopy
Type: functional, cell-based
Conditions: not given
How it was run: as §1

| Structure (SMILES) | Activity |
| --- | --- |
| C=C[C@H](c1ccc(O)c(OC)c1)c1c(O)cc(O)c2c(=O)c(O)c(-c3ccccc3)oc12 | Active |

Tested on: PANC-1
Test: Cytotoxicity against human PANC1 cells in nutrient-deprived condition assessed as preferential cell death after 24 hrs by WST-8 assay
Conditions: not given

| Structure (SMILES) | PC50 [µM] |
| --- | --- |
| COc1cc(-c2oc3cc(O)cc(O)c3c(=O)c2OC)ccc1O [3,3'-O-DIMETHYLQUERCETIN] | 59.8 |
| CCC(C)C(=O)O[C@H]1C(=O)c2c(O)cc(OC)cc2O[C@@H]1c1ccccc1 (stereo not given in full) | 44.8 |
| O=C(/C=C/c1ccccc1)OC/C=C/c1ccccc1 | >100 |
| O=C(/C=C/c1ccc(O)cc1)OCc1ccccc1 | 23.8 |
| COc1ccc(/C=C/C(=O)OC/C=C/c2ccccc2)cc1OC | 98.9 |
| O=C1C[C@@H](c2ccc(O)cc2)Oc2cc(O)cc(O)c21 [NARINGENIN] | >100 |
| O=C(O)/C=C/c1ccc(O)cc1 [COUMARIC ACID] | 77 |
| COc1cc(C=O)ccc1O [VANILLIN] | >100 |
| CC(=O)O[C@H]1C(=O)c2c(O)cc(O)cc2O[C@@H]1c1ccccc1 | 36.6 |
| O=c1cc(-c2ccccc2)oc2cc(O)cc(O)c12 [CHRYSIN] | 88.7 |
| O=C1C[C@@H](c2ccccc2)Oc2cc(O)cc(O)c21 [PINOCEMBRIN] | 46.5 |
| O=C(/C=C/c1ccccc1)OCc1ccccc1 [BENZYL CINNAMATE] | >100 |
| COc1cc(O)c2c(c1)O[C@H](c1ccccc1)CC2=O [PINOSTROBIN] | >100 |
| COc1cc(/C=C/C(=O)O)ccc1O [FERULATE] | 66.6 |
| COc1cc(/C=C/C(=O)OCc2ccccc2)ccc1O [BENZYL FERULATE] | 17 |
| CC(C)CC(=O)O[C@H]1C(=O)c2c(O)cc(O)cc2O[C@@H]1c1ccccc1 | 17.5 |
| COc1ccc(/C=C/C(=O)O)cc1OC [O,O'-DIMETHYLCAFFEIC ACID] | >100 |
| C=C[C@H](c1ccc(O)c(OC)c1)c1c(O)cc(O)c2c(=O)cc(-c3ccccc3)oc12 | 12.7 |
| CC(=O)OCC(O)COC(=O)/C=C/c1ccc(O)cc1 (stereo not given) | >100 |
| COc1cc(/C=C/C(=O)OCC(COC(=O)/C=C/c2ccc(O)c(OC)c2)OC(C)=O)ccc1O | 25.8 |
| COc1cc(O)c2c(c1)O[C@H](c1ccccc1)[C@@H](O)C2=O | 74.2 |

| Structure (SMILES) | PC50 [µM] |
| --- | --- |
| COc1cc(O)c2c(c1)O[C@H](c1ccccc1)[C@@H](OC(C)=O)C2=O | 75.3 |
| COc1ccc(/C=C/C(=O)OC/C=C/c2ccccc2)cc1O | 31.7 |
| CC(=O)OC(COC(=O)/C=C/c1ccc(O)cc1)COC(=O)/C=C/c1ccc(O)cc1 | 38.8 |
| O=C(OC/C=C/c1ccccc1)c1ccccc1 | >100 |
| O=C(O)/C=C/c1ccccc1 [CINNAMIC ACID] | >100 |
| CC(C)C(=O)O[C@H]1C(=O)c2c(O)cc(O)cc2O[C@@H]1c1ccccc1 | 19.8 |
| CC(=O)OC(COC(=O)/C=C/c1ccc(O)cc1)COC(=O)/C=C/c1ccc(O)c(O)c1 (stereo not given) | 17.4 |
| COc1cc(O)c2c(=O)cc(-c3ccccc3)oc2c1 [TECHTOCHRYSIN] | >100 |
| O=c1c(O)c(-c2ccccc2)oc2cc(O)cc(O)c12 [GALANGIN] | 22.1 |
| CCC(=O)O[C@H]1C(=O)c2c(O)cc(O)cc2O[C@@H]1c1ccccc1 | 18.2 |
| C=C[C@H](c1ccc(O)c(OC)c1)c1c(O)cc(O)c2c(=O)c(O)c(-c3ccccc3)oc12 | 4.6 |
| COc1cc(/C=C/C(=O)OCC(COC(=O)/C=C/c2ccc(O)cc2)OC(C)=O)ccc1O (stereo not given) | 32.7 |
| COc1cc(O)cc2c1C(=O)[C@H](O)[C@@H](c1ccccc1)O2 | >100 |
| O=C(O)c1ccccc1 [BENZOIC ACID] | >100 |
| COc1ccc(/C=C/C(=O)OCc2ccccc2)cc1OC | 58.8 |
| O=C(/C=C/c1ccc(O)cc1)OC/C=C/c1ccccc1 | 38.2 |
| COc1cc(O)c2c(=O)c(O)c(-c3ccccc3)oc2c1 [IZALPININ] | >100 |
| COc1c(-c2ccc(O)cc2)oc2cc(O)ccc2c1=O | >100 |
| O=C(O)/C=C/C=C/c1ccccc1 [JUAREZIC ACID] | >100 |
| O=c1cc(-c2ccc(O)cc2)oc2cc(O)cc(O)c12 [APIGENIN] | 89.5 |
